We go through nine compounds from PubChem BioAssay.

The structures appear in SMILES notation. Calls of active or inactive are those of the source.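 The calls were made as follows, unless noted: active = fluorescence slope higher than the sample average by over 3 SD (cut at about -0.22 in these data, passing the limit was not always enough); inactive = the rest.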

Test [1] can be described thus: inhibitors of TNFa-induced NFkB p65 translocation, primary screen, imaging, HUVEC, MLSMR starter and 10KST1 sets (AID 438;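 active = inhibition above 20% together with a positive visual image hit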;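 also: compound added about 3h40 before a 20 min TNFalpha stimulation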;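 as to inhibition: signal is the nuclear over cytoplasmic p65 intensity ratio per well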). The note with it: HUVEC TNFa-induced p65 nuclear translocation; cell count: measured here: nuclei count (cytotoxicity indicator), at 2.08 µM; inhibition: at 2 µM, stronger effect = higher value, 0% TNFa-plus-vehicle, 100% no-TNFa wells.
The nature of test [2]: inhibitors of mutant huntingtin aggregation, primary screen, imaging, exon1htt(103Q)mCFP cells, high-content imaging (AID 483;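 active = visual image review flags a hit and inhibition of aggregation exceeds 20%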;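 also: compound exposure lasted 3 days before fixation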;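 as to nuclei count: percent of the per-plate median nuclei count of sample wells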). As to conditions: exon1htt(103Q)mCFP cell line, aggregate imaging, at 2 µM; inhibition of aggregation: stronger effect = higher value; nuclei count: measured here: cell count, toxicity.
Test [3] is described as follows: inhibitors of E-selectin induction by TNFa, primary screen, imaging, HUVEC, immunofluorescence, MLSMR starter and 10KST1 sets (AID 487;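 active = visually confirmed hit in the image check and inhibition above 20%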;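 as to inhibition: signal is fraction of cell area covered by stained E-selectin grains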;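 as to nuclei count: 100% = median nuclei count of all wells on the same plate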). The note with it: HUVEC TNFalpha-induced E-selectin immunofluorescence imaging, at 2 µM; inhibition: stronger effect = higher value; nuclei count: measured here: cell number, toxicity.
Test [4] addresses Voltage-gated potassium channel subunit beta-2 (Rattus norvegicus) (UniProt P62483). As to the kind of experiment: KvBeta enzyme negative modulators, primary screen, biochemical, NADPH fluorescence (AID 622).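 Also: slope of raw intensity against log time taken from 70 to 1610 s.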 As to conditions: recombinant KvBeta, 4-cyanobenzaldehyde reduction, at 10 µM, stronger effect = higher value.
For test [5] the target is unchanged. Kind of test: KvBeta positive modulators, primary screen, biochemical, NADPH fluorescence (AID 623;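 active = NADPH fluorescence slope more negative than the mean of all samples by about 3 SD, 99.7% confidence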;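 also: fluorescence intensity change per second fitted from 20 to 320 s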). As to conditions: Recombinant KvBeta, NADPH fluorescence decrease slope, 10 min; at 10 µM; stronger effect = lower value.
The target of test [6] is Muscarinic acetylcholine receptor M4 (Homo sapiens) (UniProt P08173). Kind of test: compounds altering M4/GIRK thallium flux, either direction, primary screen, M4 allosteric agonist project, cell-based, HEK293 M4/GIRK, BTC-AM (AID 625;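 active = fluorescence slope after compound addition differing from the mean of all tested samples at 99.7% confidence, mostly higher but some lower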;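 also: thallium influx through GIRK channels coupled to M4 in HEK293 cells with BTC-AM dye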). As to conditions: at 10 µM, actives lie on both sides. Put shortly: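 System: HEK293 cells with M4 receptor and GIRK channels | Incubation: Cells overnight at 37 °C, BTC-AM loading 1 h, reads 2 min total | Technique: Kinetic BTC-AM fluorescence sampled at 1 Hz, 10 s pre-addition baseline | Measure: Post-addition slope, 15–24 s, of baseline-normalized fluorescence | Control set: Carbachol positive, DMSO negative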

Test [7] in a line: inhibitors of Sendai virus-induced IRF3 signaling, primary screen, TLR/RLR signaling modifier project, cell-based, Sendai virus stimulus, luciferase, 10K MLSCN set (AID 602276;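 active = inhibition at or above 50% at 10 µM; inactive = inhibition below 50%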;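 also: firefly luciferase from ISG56 promoter only with Renilla not read in this screen; 0% = Sendai virus plus DMSO and 100% = medium plus DMSO without virus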). The note with it: HEK293 RL24 IRF3 luciferase reporter, at 10 µM, stronger effect = higher value.
A short description of test [8]: inhibitors of poly I:C-induced TLR3 signaling, primary screen, cell-based, poly I:C stimulus, luciferase, 10K MLSCN set (AID 602277;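 active = inhibition of the reporter signal at or above 50%; inactive = inhibition below 50%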). The note with it: HEK293-TLR3 RL24 IRF3 luciferase reporter, at 10 µM, stronger effect = higher value.

Muscarinic acetylcholine receptor M4 (Homo sapiens), sequence (P08173 whole entry, looked up): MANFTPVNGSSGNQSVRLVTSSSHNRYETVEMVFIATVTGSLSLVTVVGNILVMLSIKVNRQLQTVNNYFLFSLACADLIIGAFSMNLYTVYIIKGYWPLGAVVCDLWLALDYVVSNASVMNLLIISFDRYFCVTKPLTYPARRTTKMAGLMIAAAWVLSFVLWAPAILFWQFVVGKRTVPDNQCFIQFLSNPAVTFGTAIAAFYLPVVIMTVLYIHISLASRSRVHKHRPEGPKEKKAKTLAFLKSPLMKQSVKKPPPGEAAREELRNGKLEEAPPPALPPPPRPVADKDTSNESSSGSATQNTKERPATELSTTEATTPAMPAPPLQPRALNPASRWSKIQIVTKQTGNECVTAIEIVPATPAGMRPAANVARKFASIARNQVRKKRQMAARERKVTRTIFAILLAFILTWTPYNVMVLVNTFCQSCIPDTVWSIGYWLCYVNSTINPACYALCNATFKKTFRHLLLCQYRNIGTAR
Voltage-gated potassium channel subunit beta-2 (Rattus norvegicus), sequence (P62483 whole entry, looked up): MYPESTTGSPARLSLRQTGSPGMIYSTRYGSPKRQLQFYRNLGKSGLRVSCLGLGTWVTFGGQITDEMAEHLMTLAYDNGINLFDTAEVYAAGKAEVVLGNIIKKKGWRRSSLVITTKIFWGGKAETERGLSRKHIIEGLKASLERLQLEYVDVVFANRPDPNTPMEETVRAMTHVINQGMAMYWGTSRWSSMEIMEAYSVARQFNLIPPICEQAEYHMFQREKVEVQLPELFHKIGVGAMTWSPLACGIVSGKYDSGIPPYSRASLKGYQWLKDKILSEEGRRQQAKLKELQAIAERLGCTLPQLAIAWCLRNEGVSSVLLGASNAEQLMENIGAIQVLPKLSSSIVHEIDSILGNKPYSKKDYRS

For the compound `CCOC(=O)c1c(NCc2ccc3c(c2)OCO3)c2ccccc2[nH]c1=O`, the cell count in test [1] was found to be 509. For the same compound, the inhibition was -9.9% (inactive) in test [1], -51.7% (inactive) in test [3], 12.5% (inactive) in test [7] and -13.3% (inactive) in test [8]. Besides, the inhibition of aggregation in test [2] is 16.6% (inactive). Further, the nuclei count in test [2] was found to be 94.1%; in test [3], 111%. For the same compound, the values for the fluorescence slope in test [4] and in test [6] were -0.252 (inactive) and 0.00507 (inactive), respectively. Besides, the NADPH fluorescence slope in test [5] is -2.6e-05 (inactive).

In the case of `CC1CCN(C(=O)c2cc(-c3ccc(Cl)c(Cl)c3)on2)CC1`, the cell count in test [1] came to 435. The inhibition in test [1] is 0.9% (inactive); in test [3], 6.5% (inactive); in test [7] it was -41% (inactive); in test [8] it was -89% (inactive). The inhibition of aggregation in test [2] was 4.2% (inactive). In addition, the nuclei count turned out to be 94% in test [2] and 91.7% in test [3]. Further, the figures for the fluorescence slope in test [4] and in test [6] were -0.449 (inactive) and 0.00453 (inactive), respectively. The NADPH fluorescence slope in test [5] is -3.4e-05 (inactive).

Take `CCOC(=O)CSc1nnc(CNC(=O)c2ccc(S(=O)(=O)N3CCCC3)cc2)n1C`: in test [1], the cell count came to 617. The inhibition is 1.2% (inactive) in test [1], -54.4% (inactive) in test [3], 12.8% (inactive) in test [7] and 18.7% (inactive) in test [8]. In addition, the inhibition of aggregation in test [2] is 1.3% (inactive). Further, the nuclei count in test [2] stood at 96.9%; in test [3], 122%. Besides, the fluorescence slope in test [4] was -0.58 (inactive); in test [6], 0.00697 (inactive). For the same compound, in test [5], the NADPH fluorescence slope is -8.2e-06 (inactive).

Regarding `COc1cc(C2C(C(=O)c3ccc(C)o3)=C(O)C(=O)N2c2cc(C)on2)cc(Br)c1O` (centres undefined), the cell count in test [1] is 724. Further, the inhibition in test [1] is -16.4% (inactive); in test [3], -127% (inactive); in test [7] it was 13.3% (inactive); in test [8], 19.1% (inactive). The inhibition of aggregation in test [2] was -2.8% (inactive). The nuclei count worked out at 109% in test [2] and 118% in test [3]. The values for the fluorescence slope in test [4] and in test [6] were -0.518 (inactive) and 0.00505 (inactive), respectively. In test [5], the NADPH fluorescence slope is -3e-05 (inactive).

On to `CN(C)C=Nc1nonc1N`, for which the cell count in test [1] was found to be 429. For the same compound, the inhibition is 9% (inactive) in test [1], 24.6% (inactive) in test [3], 18% (inactive) in test [7] and 21% (inactive) in test [8]. Further, in test [2], the inhibition of aggregation is -2% (inactive). Further, the nuclei count in test [2] was found to be 105%; in test [3] it was 99.3%. Also, the values for the fluorescence slope in test [4] and in test [6] were -0.584 (inactive) and 0.00382 (inactive), respectively. The NADPH fluorescence slope in test [5] was -7.3e-05 (inactive).

As to `Cn1c(-c2ccccc2)c(CCO)c2ccccc21`, in test [1], the cell count amounted to 578. For the same compound, the inhibition is 13.7% (inactive) in test [1], -60.6% (inactive) in test [3], 6.84% (inactive) in test [7] and 6.66% (inactive) in test [8]. The inhibition of aggregation in test [2] is -2.6% (inactive). In addition, the nuclei count in test [2] turned out to be 88.3%; in test [3], 152%. In addition, the values for the fluorescence slope in test [4] and in test [6] were -0.559 (inactive) and 0.00569 (inactive), respectively. The NADPH fluorescence slope in test [5] is -3.6e-05 (inactive).

On to `Cc1ccc(Cl)cc1NC(=O)CSc1nnc(C)n1-c1ccccc1`, for which the cell count in test [1] was 783. Further, the inhibition in test [1] is -5.4% (inactive); in test [3] it was -16% (inactive); in test [7], 21.8% (inactive); in test [8], 23.3% (inactive). The inhibition of aggregation in test [2] is -28.9% (inactive). Moreover, the nuclei count in test [2] was 100%; in test [3], 96%. In addition, the results for the fluorescence slope in test [4] and in test [6] were -0.551 (inactive) and 0.00502 (inactive), respectively. Moreover, the NADPH fluorescence slope in test [5] was -4.3e-05 (inactive).

With `Cc1cc(C)c(S(=O)(=O)N(C)CC(N)=O)c(C)c1`, in test [1], the cell count was 320. Moreover, the inhibition was 5.1% (inactive) in test [1], -60.9% (inactive) in test [3], -4.02% (inactive) in test [7] and -17.9% (inactive) in test [8]. In test [2], the inhibition of aggregation was -7.6% (inactive). For the same compound, the nuclei count in test [2] came to 103%; in test [3] it was 111%. Also, the fluorescence slope in test [4] is -0.489 (inactive); in test [6], 0.00514 (inactive). Also, the NADPH fluorescence slope in test [5] was 4.3e-05 (inactive).

For the compound `O=S(=O)(Nc1cccc2ncccc12)c1cccs1`, the cell count in test [1] was 469. Moreover, the inhibition in test [1] is -38% (inactive); in test [3] it was 39.3% (inactive); in test [7], -7.18% (inactive); in test [8], -3.78% (inactive). Also, the inhibition of aggregation in test [2] is -0.2% (inactive). The nuclei count in test [2] worked out at 67.2%; in test [3] it was 23.8%. Further, the fluorescence slope is -0.486 (inactive) in test [4] and 0.0108 (active) in test [6]. Besides, in test [5], the NADPH fluorescence slope was 2.1e-05 (inactive).
